Compounds with a hit are over-represented: about 3.1% of the library has one in this group of screens.
PP5 inh: blocks human protein phosphatase 5 activity; P53041; purified PP5c, OMFP substrate fluorescence; inhibition, % at 6.7 µM; hit rate 0.18% among 320,000;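 active means inhibition above the campaign's mean inhibition across all tested compounds plus 3 SD, cut at about 9.5% in these data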;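 further: 0% = DMSO only and 100% = 100 µM cantharidin control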
core dimer inh: HCV core protein dimerization inhibition; TR-FRET GST/Flag-core106 dimerization, 1536-well; AID 1899; hit rate 0.33% among 300,000; inhibition, % at 5 µM;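 active means inhibition above the mean of all tested compounds plus 3 SD, set per screening campaign, cut at about 45% in these data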
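System – GST-tagged and Flag-tagged HCV core protein residues 1-106 · Repeats – one well for each compound · Technique – TR-FRET 671 and 617 nm emission · Doses – one concentration, 5 µM, in 0.5% DMSO · Times – 4 h, 22.5 °C incubation · Also added – Eu donor and XL665 acceptor anti-tag antibodies · Measure – percent inhibition of core106 dimerization signal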
Myeloid diff MLP: promotes myeloid progenitor differentiation; hit rate 1% among 360,000; calls only at 10 µM; ER-HoxA9 myeloid progenitors, lysozyme-GFP differentiation, flow cytometry;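 active means normalized GFP-positive differentiation at or above the plate's own cutoff, the solvent-only control mean plus 3 SD; inconclusive means no clear call, values can overlap the other calls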;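 further: cells exposed to compound for four days before flow analysis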
PP1 counter: blocks human PP1-alpha phosphatase, a PP5 counter-screen; purified PP1alpha, OMFP fluorescence; inhibition, % at 6.7 µM; hit rate 0.9% among 320,000;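 active means inhibition above the mean inhibition of all tested compounds plus 3 SD, computed separately for each screening campaign, cut at about 15% in these data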
Target sequence (P62136 whole entry, looked up): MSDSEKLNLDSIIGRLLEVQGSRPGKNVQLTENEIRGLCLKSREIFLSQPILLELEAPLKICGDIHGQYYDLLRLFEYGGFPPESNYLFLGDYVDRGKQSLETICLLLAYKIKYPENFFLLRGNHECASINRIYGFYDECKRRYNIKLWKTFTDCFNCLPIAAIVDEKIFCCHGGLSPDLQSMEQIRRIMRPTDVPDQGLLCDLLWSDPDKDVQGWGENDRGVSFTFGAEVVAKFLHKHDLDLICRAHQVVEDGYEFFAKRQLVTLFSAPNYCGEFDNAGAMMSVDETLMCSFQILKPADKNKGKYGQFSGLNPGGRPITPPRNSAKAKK
NadD inh: inhibitors of Staphylococcus aureus NadD; purified NadD enzyme, colorimetric absorbance read-out; inhibition, % at 20 µM; hit rate 0.78% among 360,000; in the data active means inhibition above about 26%
CTSL1 counter: counter-screen for PFM18AAP inhibitors: inhibitors of F. hepatica cathepsin L1; inhibition, % at 5.96 µM; AID 1906; recombinant F. hepatica cathepsin L1, Z-Leu-Arg-MCA fluorescence; hit rate 0.49% among 300,000;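 active means inhibition above the mean of all tested compounds plus 3 SD, set per screening campaign, cut at about 17% in these data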;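 further: 0% = plate median of test compound wells and 100% = 1 µM Z-Phe-Ala-diazomethylketone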
PP1 inh confirm: confirmation of human PP1 phosphatase inhibitors. purified PP1alpha, OMFP substrate fluorescence. hit rate 52% among 1,900. AID 2358. inhibition, % at 6.7 µM. shares compounds with PP1 counter;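 active means mean PP1 inhibition above a set limit taken from the earlier primary screen, cut at about 15% in these data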
PP5 counter: counter-screen for PP1 inhibitors: human PP5 phosphatase inhibition. purified PP5c, OMFP fluorescence. inhibition, % at 6.7 µM. hit rate 4% among 1,900. shares compounds with PP1 counter;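 active means mean PP5 inhibition over triplicate wells above about 9.5% taken from the earlier PP1 screen, limit read from the data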
NadD inh conf: confirmation of Staphylococcus aureus NadD inhibitors; shares compounds with NadD inh; purified S. aureus NadD, colorimetric enzyme assay; inhibition, % at 20 µM; hit rate 13% among 2,000; AID 624309; in the data active means inhibition mostly above about 42%, no sharp cut-off; inactive means mostly below about 42%
The depositor's hits bear a star; i = inactive; ? = inconclusive; · = no result shown; + = active, no number.

SMILES	PP5 inh	core dimer inh	Myeloid diff MLP	PP1 counter	NadD inh	CTSL1 counter	PP1 inh confirm	PP5 counter	NadD inh conf
C#CCOCCOCCOCCNc1nc(N2CCN(C(=O)[C@H]([C@@H](C)CC)n3cc([C@@H](N)Cc4ccc(O)cc4)nn3)CC2)nc(N2CCN(C(=O)[C@H](Cc3cc4ccccc4[nH]3)n3cc([C@@H](N)CC(C)C)nn3)CC2)n1	0	-15	i	28*	48*	51*	-13	-4	36
COC(=O)c1cccc(S(=O)(=O)N2CCOCC2)c1	-10	2	i	-8	-6	7	·	·	·
Cc1cc(C)c(OCC(=O)NCC(C)(C)N2CCOCC2)c(C)c1	1	-1	i	-6	3	0	·	·	·
COc1ccc(C2C(C#N)=C(N)Oc3c2oc(CO)cc3=O)cc1 (stereo not given)	-2	3	i	-1	-2	-8	·	·	·
CCOC(=O)c1ccc(-n2c(O)c(/C=N/NC(=O)C3COc4ccccc4O3)c3ccccc3c2=O)cc1 (stereo not given)	-2	10	i	31*	31*	5	33*	-2	41
C#CCOCCOCCOCCNc1nc(N2CCN(C(=O)Cn3cc(CCCN=C(N)N)nn3)CC2)nc(N2CCN(C(=O)[C@H](C)n3cc(CCCN=C(N)N)nn3)CC2)n1	2	3	i	1	-4	-3	·	·	·
CCOC(=O)/C(C#N)=C\c1ccc(O)c(OC)c1	1	3	i	1	1	4	·	·	·
CC(C)(O)c1ccccc1CC[C@@H](SCC1(CC(=O)O)CC1)c1cccc(/C=C/c2ccc3ccc(Cl)cc3n2)c1	1	36	i	35*	51*	-1	43*	-2	56*
O=C(CSc1nnc(-c2cccc(Br)c2)o1)N1CCNC1=O	·	·	i	·	-2	·	·	·	·
COc1ccc(NC(=O)c2cc(-c3ccco3)nc3ccccc23)cc1S(=O)(=O)N1CCOCC1	2	81*	i	45*	30*	6	9	-4	67*
O=C(O)CSc1cc(C(=O)c2ccccc2O)cn2c(=O)c3c(-c4ccccc4)csc3nc12	1	55*	i	20*	38*	1	16*	-5	57*
CCOc1ccc(C(=O)Nc2nnc(NC(=S)Nc3ccccc3)s2)cc1	1	20	i	19*	35*	5	33*	4	11
Cc1ccc(-n2nc3c(c2NC(=O)/C=C\c2ccc4c(c2)OCO4)CSC3)cc1	4	39	i	20*	41*	-2	13	-2	62*
O=C(CSc1ccc(Cl)cc1)Nc1cc(-c2nc3ncccc3o2)ccc1Cl	0	9	·	4	·	2	·	·	·
COc1cccc(CN(C)C(=O)CCN=C2NS(=O)(=O)c3ccccc32)c1	·	·	i	·	1	·	·	·	·
CC1CCCC(C)N1CCCNC(=O)C1CCCN(S(=O)(=O)N2CCCCC2)C1 (stereo not given)	·	·	i	·	0	·	·	·	·
COc1cc(OC)c(C(=O)Nc2ccc3ccccc3c2)cc1OC	1	6	i	1	3	2	·	·	·
O=C(Cc1ccccc1)NN1C(=O)/C(=C/c2ccc(C(=O)O)cc2)SC1=S	-2	4	i	-3	-6	-1	·	·	·
C#CCOCCOCCOCCNc1nc(N2CCN(C(=O)CCCCCCCCCCNC(=O)[C@H](CCCCN)n3cc(CCO)nn3)CC2)nc(N2CCN(C(=O)CCCCCCCCCCNC(=O)[C@H](CCCCN)n3cc(C[C@@H](C)CC)nn3)CC2)n1	5	15	·	41*	·	1	13	0	·
Nc1ccc2c(c1)C/C(=C/c1ccco1)C2=O	0	94*	i	51*	31*	-4	9	3	8
C=C(C)[C@H]1CC=C(C)C(=O)C1	0	·	i	-5	-1	·	·	·	·
CCOC(=O)c1c(C)c(C(=O)NCc2ccc3c(c2)OCO3)c(C)n1CC	2	2	i	1	-1	-3	·	·	·
COC(=O)c1sc(NC(=O)COc2cccnc2[N+](=O)[O-])c(C(=O)OC)c1C	5	·	i	27*	-1	·	15	0	·
Cc1sc2nc(COC(=O)c3cccc(S(=O)(=O)N(C)c4ccccc4)c3)[nH]c(=O)c2c1C	0	31	+	21*	37*	4	25*	-2	4
COc1cccc(NC(=O)CN(C)C(=O)c2c(C)nn(-c3ccccc3)c2Cl)c1	1	·	i	-3	4	·	·	·	·
SMILES	PP5 inh	core dimer inh	Myeloid diff MLP	PP1 counter	NadD inh	CTSL1 counter	PP1 inh confirm	PP5 counter	NadD inh conf
Cc1c(C(=O)NCc2ccc3c(c2)OCCO3)sc(=O)n1Cc1ccccc1F	·	·	i	·	-9	·	·	·	·
O=C(Nc1ccc(N2CCCC2)cc1)c1ccc2ccccc2c1	2	13	i	21*	34*	-2	0	-5	12
Cc1ccc(-c2csc(Cc3nc(-c4ccc5c(c4)CCC(=O)N5)cs3)n2)cc1	4	25	·	36*	33*	0	16*	-2	19
CCCCCCSc1cc(-c2nc3ccc(C)cn3c2NCc2ccccc2)ccc1OC	3	6	i	21*	6	1	9	4	·
O=C(NCC1CCCO1)c1cc(-c2ccco2)nc2ccccc12 (stereo not given)	-2	21	i	14	-1	-3	·	·	·
COc1ccc(Cl)cc1N(CC(=O)Nc1ccccc1C(=O)N1CCOCC1)S(C)(=O)=O	0	-7	i	1	-3	-1	·	·	·
Cc1ccc(NC(=O)c2cc(-c3ccco3)nc3ccccc23)cc1S(=O)(=O)N1CCOCC1	1	69*	i	23*	63*	1	24*	3	60*
C/C=C\C=C/C(=O)Nc1cccc(C2=NOC3(C2)C[C@@H](C(N)=O)N(C(=O)COc2ccc(Cl)cc2)C3)c1 (stereo not given in full)	3	25	i	19*	38*	3	-2	-4	62*
O=C(N/N=C/c1cccc(F)c1)c1cc(-c2ccco2)nc2ccccc12	-4	74*	i	31*	52*	-4	11	-2	81*
COc1ccc(C2C3C=CCC(c4cccc(-c5ccc(C)cc5)c4)C3C(=O)N2Cc2ccccc2)cc1Cl (stereo not given)	-1	25	i	18*	36*	2	0	-6	12
O=C(Nc1nnc(-c2ccc3c(c2)CCCC3)o1)c1ccc(Cl)cc1Cl	1	41	i	32*	36*	6	26*	-4	24
COc1cc(C2c3c(c(C)c(C)oc3=O)Oc3c(C)c(C)oc(=O)c32)ccc1OS(=O)(=O)c1ccc(C)cc1	-1	·	?	21*	32*	·	26*	-3	2
COc1ccc(-c2cc(C(=O)NCCN3CCOCC3)no2)cc1OC	2	2	i	32*	1	-1	-4	-1	·
CC1CCC(NC(=O)CCS(=O)(=O)c2ccc3c(c2)CC(C)N3C(=O)C2CC2)CC1 (stereo not given)	0	-2	?	-3	8	6	·	·	·
